We go through two molecules from ChEMBL document CHEMBL1817556, “Substituted lactam and cyclic azahemiacetals modulate Pseudomonas aeruginosa quorum sensing” (Bioorg Med Chem, 2011).

SMILES strings stand for the structures.

Test [1] has as its target 3-(3-hydroxydecanoyloxy)decanoate synthase (Pseudomonas aeruginosa (strain ATCC 15692 / PAO1 / 1C / PRS 101 / LMG12228)) (UniProt Q51559). Kind of test: Modulation of Pseudomonas aeruginosa lacZ-fused rhlA expressed in Escherichia coli DH5alpha co-expressing Ptac-rhlR at 0.002 mM after 4 hrs by beta-galactosidase assay relative to control. The essentials:
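E. coli DH5α carrying pECP61.5 (Ptac-rhlR plus PrhlA-lacZ) was grown overnight in LB with ampicillin 100 μg/ml and diluted to OD600 0.150. It was induced with 1 mM IPTG, and 2 μM C4-HSL plus compound or DMSO were added at OD600 1.0. Cultures were shaken 4 h at 37°C and β-galactosidase read in Miller units. Activity is % of solvent control, triplicates, ≥2 biological repeats, paired two-tailed t-test.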

For test [2], the target named is T1, Acyl-homoserine-lactone synthase (Pseudomonas aeruginosa (strain ATCC 15692 / PAO1 / 1C / PRS 101 / LMG12228)) (UniProt P33883).
T1 sequence (whole entry): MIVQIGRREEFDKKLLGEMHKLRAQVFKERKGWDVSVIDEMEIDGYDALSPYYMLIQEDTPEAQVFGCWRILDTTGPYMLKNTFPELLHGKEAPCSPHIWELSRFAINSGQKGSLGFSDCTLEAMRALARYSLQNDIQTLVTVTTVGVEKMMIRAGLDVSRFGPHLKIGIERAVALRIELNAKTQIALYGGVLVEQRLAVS
Kind of test: Modulation of Pseudomonas aeruginosa lacZ-fused lasI expressed in Escherichia coli DH5alpha co-expressing pBAD-lasR assessed as 3-oxo-C12-AHL-induced effect at 0.17 mM after 3 hrs by beta-galactosidase assay relative to control. The essentials: (§1)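 E. coli DH5α carrying pSC11 (PlasI-lacZ translational fusion) and pJN105L (PBAD-lasR) was grown overnight in LB with ampicillin (100 μg/ml) and gentamicin (15 μg/ml), then diluted to OD600 0.150. Arabinose (0.2% w/v), 3-oxo-C12-AHL (2 μM) and test compound or DMSO were added. Cultures were shaken 3 h at 37 °C. β-Galactosidase activity was read in Miller units and expressed as % of the solvent sample. Triplicates per biological replicate, repeated at least twice; paired two-tailed t-test.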

The target in test [3] is T1, Acyl-homoserine-lactone synthase (Pseudomonas aeruginosa (strain ATCC 15692 / PAO1 / 1C / PRS 101 / LMG12228)). Kind of test: Modulation of Pseudomonas aeruginosa lacZ-fused lasI expressed in Escherichia coli DH5alpha co-expressing pBAD-lasR assessed as 3-oxo-C12-AHL-induced effect at 0.33 mM after 3 hrs by beta-galactosidase assay relative to control. The essentials:
as §1

The target is the same in test [4]. Kind of test: Modulation of Pseudomonas aeruginosa lacZ-fused lasI expressed in Escherichia coli DH5alpha co-expressing pBAD-lasR assessed as 3-oxo-C12-AHL-induced effect at 0.50 mM after 3 hrs by beta-galactosidase assay relative to control. The essentials:
as §1

For test [5] the target is unchanged. As to the kind of experiment: Modulation of Pseudomonas aeruginosa lacZ-fused lasI expressed in Escherichia coli DH5alpha co-expressing pBAD-lasR assessed as 3-oxo-C12-AHL-induced effect at 0.67 mM after 3 hrs by beta-galactosidase assay relative to control. The essentials: as §1
Test [6] addresses 3-(3-hydroxydecanoyloxy)decanoate synthase (Pseudomonas aeruginosa (strain ATCC 15692 / PAO1 / 1C / PRS 101 / LMG12228)) (UniProt Q51559). Kind of test: Modulation of Pseudomonas aeruginosa lacZ-fused rhlA expressed in Escherichia coli DH5alpha co-expressing Ptac-rhlR assessed as C4-AHL-induced effect at 0.17 mM after 4 hrs by beta-galactosidase assay relative to control. A digest of the protocol: (§2)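 rhl reporter: E. coli DH5α carrying pECP61.5 (Ptac-rhlR, PrhlA-lacZ) was grown overnight in LB with ampicillin (100 μg/ml) only, then diluted to OD600 0.150. It was induced with 1 mM IPTG, and 2 μM C4-HSL plus compound or DMSO were added at OD600 1.0. Cultures were shaken 4 h at 37 °C. β-Galactosidase activity was read in Miller units as % of the solvent sample. Triplicates per biological replicate, at least two repeats; paired two-tailed t-test.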

Test [7] shares this target. As to the kind of experiment: Modulation of Pseudomonas aeruginosa lacZ-fused rhlA expressed in Escherichia coli DH5alpha co-expressing Ptac-rhlR assessed as C4-AHL-induced effect at 0.33 mM after 4 hrs by beta-galactosidase assay relative to control. A digest of the protocol:
as §2

Test [8] shares this target. Kind of test: Modulation of Pseudomonas aeruginosa lacZ-fused rhlA expressed in Escherichia coli DH5alpha co-expressing Ptac-rhlR assessed as C4-AHL-induced effect at 0.50 mM after 4 hrs by beta-galactosidase assay relative to control. A digest of the protocol: as §2
Test [9] shares this target. Kind of test: Modulation of Pseudomonas aeruginosa lacZ-fused rhlA expressed in Escherichia coli DH5alpha co-expressing Ptac-rhlR assessed as C4-AHL-induced effect at 0.67 mM after 4 hrs by beta-galactosidase assay relative to control. A digest of the protocol: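 E. coli DH5α carrying pECP61.5 (Ptac-rhlR, PrhlA-lacZ), grown overnight in LB with ampicillin 100 μg/ml and diluted to OD600 0.150. At OD600 1.0, 1 mM IPTG, 2 μM C4-HSL and compound or DMSO were added. Cultures were shaken 4 h at 37 °C, then β-galactosidase was read in Miller units. Activity is % of solvent sample, from triplicates per biological replicate, with at least two repeats.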

With `CCCC(=O)N[C@H]1CCOC1=O`, the Activity in [1] is 100%.

As for `CCCCCCCCCCCCSC[C@@H]1CCC(=O)N1`, the Activity in test [2] was determined as 52%; in test [3], 32%; in test [4], 18%; in test [5] it was 11%; in [6], 103%; in [7], 106%. Besides, the Activity in test [8] is 109%; in [9], 106%.
